Published values from different studies.
Each line is one published result; the experiments were not run side by side.
Target: Calcium/calmodulin-dependent protein kinase type IV (CAMK4, Homo sapiens, UniProt Q16566)
One construct used (Q16566 1-473): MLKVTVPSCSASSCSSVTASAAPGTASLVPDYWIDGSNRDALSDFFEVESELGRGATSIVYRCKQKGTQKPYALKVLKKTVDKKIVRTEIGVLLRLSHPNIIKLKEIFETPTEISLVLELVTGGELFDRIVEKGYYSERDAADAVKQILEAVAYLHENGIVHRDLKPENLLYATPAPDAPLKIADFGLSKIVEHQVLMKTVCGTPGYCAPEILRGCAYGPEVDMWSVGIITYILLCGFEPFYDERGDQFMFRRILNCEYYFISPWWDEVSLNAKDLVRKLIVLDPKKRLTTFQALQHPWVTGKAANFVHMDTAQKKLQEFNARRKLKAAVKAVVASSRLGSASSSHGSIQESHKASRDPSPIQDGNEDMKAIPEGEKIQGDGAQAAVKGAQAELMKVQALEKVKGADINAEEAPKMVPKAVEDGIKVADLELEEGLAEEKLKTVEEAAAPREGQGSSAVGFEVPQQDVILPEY

Compound | read-out | method | concentration | remaining binding [%]
F[C@@H]1CCN(c2nccc(-c3cnn4ncccc34)n2)C1 | binding | – | 1 µM | 79
CNC(=O)Nc1ccc2c(c1)[C@@]1(CC2)OC(=O)N(CC(=O)N(Cc2ccc(F)cc2)[C@@H](C)C(F)(F)F)C1=O | cell-free assay | competition with immobilised ligand | 1 µM | 85
COc1ncc2cc3ccccc3nc2c1C#N | cell-free assay | competition with immobilised ligand | 5 µM | 93
COc1cnc(Nc2cccc(S(N)(=O)=O)c2)nc1N1CCN(c2ccccc2)C(=O)C1 | binding | competition with immobilised ligand | 1 µM | 100
COc1ccnn2ncc(-c3ccnc(N(C)C)n3)c12 | binding | – | 1 µM | 100
CC1=C(C#N)[C@@H](c2ccc3[nH]nc(C)c3c2)C(C#N)=C(c2ccc(Cl)cc2)N1 | cell-free assay | competition with immobilised ligand | 1 µM | 31.8
CC1CCCN1c1nccc(-c2cnn3ncccc23)n1 (stereo not shown) | binding | – | 1 µM | 100
Cc1c(NC(=O)c2cc(C(N)=O)nc3cc(F)ccc23)c(C(F)(F)F)nn1Cc1ccc(C(C)(C)C)cc1 | cell-free assay | competition with immobilised ligand | 1 µM | 90
O=C(NCCCN1CCOCC1)c1ccc(Nc2ncc(Cl)c(-c3ccc(Cl)s3)n2)cc1 | binding | competition with immobilised ligand | 1 µM | 100
N[C@@H]1CCN(c2nccc(-c3cnn4ncccc34)n2)C1 | binding | – | 1 µM | 100
Nc1c(C(=O)NCc2ccc(C(=O)NCCCC3CCCCC3)cc2)cnn1-c1ccccc1 | cell-free assay | competition with immobilised ligand | 0.1 µM | 98
Nc1ncc2c(n1)-c1c([nH]c3ccc(C#CC4CC4)cc13)CCCC2 | binding | competition with immobilised ligand | 1 µM | 100
Cn1nc(C(F)(F)F)cc1-c1cnc(N2CCc3cc(S(=O)(=O)Nc4c(F)cc(Cl)cc4F)cc(N4CCCC4=O)c32)nc1 | cell-free assay | competition with immobilised ligand | 1 µM | 100
O=C(c1ccc(Nc2nccc(-c3cc4ccccc4s3)n2)cc1)N1CCC(N2CCCC2)CC1 | binding | competition with immobilised ligand | 1 µM | 100
c1cnn2ncc(-c3ccnc(N4CCC45COC5)n3)c2c1 | binding | – | 1 µM | 100
CNC(=O)[C@@H]1CC[C@@H](n2c(-c3ccc4cnccc4c3)nc3ccc(C(=O)NCc4cccc(C(N)=O)c4)cc32)C1 | binding | competition with immobilised ligand | 1 µM | 100
C[C@H](NC(=O)c1cnc2n1[C@](C)(Cc1ccc(C#N)cc1)C(=O)N2c1cc(Cl)c(F)c(Cl)c1)C(=O)NC1(c2ccccn2)CC1 | cell-free assay | competition with immobilised ligand | 1 µM | 100
C[C@@H]1CCN(c2nccc(-c3cnn4ncccc34)n2)C1 | binding | – | 1 µM | 100
C[C@H](c1ccnc(Nc2nc3ccc(-c4cc(N(C)C)ncn4)cc3[nH]2)c1)N1CCN(C(=O)CC(F)(F)F)CC1 | cell-free assay | competition with immobilised ligand | 0.1 µM | 100
Cc1cnc(Nc2ccc(C(=O)N3CCC(N4CCCC4)CC3)cc2)nc1-c1cc2ccccc2s1 | binding | competition with immobilised ligand | 1 µM | 100
CN(C)c1nccc(-c2cnc3ncccn23)n1 | binding | – | 1 µM | 100
O=C(NCC1CCOCC1)c1n[nH]cc1NC(=O)c1c(F)cccc1F | binding | competition with immobilised ligand | 1 µM | 100
